# How the values were obtained:
# [1] = target: T1, Adrenergic receptor alpha-2 (Homo sapiens, UniProt P08913+P18825+P18089); experiment: Displacement of [3H]-RX821002 from adrenergic alpha 2 receptor in post-mortem human brain frontal cortex membrane measured after 30 mins by liquid scintillation counting spectrometry; assay type: cell membranes
# T1 sequence (P08913 whole entry): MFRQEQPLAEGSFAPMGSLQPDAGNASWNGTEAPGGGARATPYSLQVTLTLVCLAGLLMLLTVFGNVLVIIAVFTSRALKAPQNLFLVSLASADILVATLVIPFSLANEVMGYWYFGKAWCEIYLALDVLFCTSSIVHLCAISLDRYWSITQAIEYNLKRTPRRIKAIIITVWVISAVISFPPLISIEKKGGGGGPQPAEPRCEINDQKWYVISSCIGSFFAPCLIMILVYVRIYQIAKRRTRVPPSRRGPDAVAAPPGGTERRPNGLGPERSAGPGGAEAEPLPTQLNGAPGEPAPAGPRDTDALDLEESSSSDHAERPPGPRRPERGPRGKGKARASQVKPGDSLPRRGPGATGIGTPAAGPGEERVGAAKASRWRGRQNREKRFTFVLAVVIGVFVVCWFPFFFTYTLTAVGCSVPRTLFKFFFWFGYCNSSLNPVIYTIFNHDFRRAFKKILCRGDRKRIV
# T1 sequence (P18825 whole entry): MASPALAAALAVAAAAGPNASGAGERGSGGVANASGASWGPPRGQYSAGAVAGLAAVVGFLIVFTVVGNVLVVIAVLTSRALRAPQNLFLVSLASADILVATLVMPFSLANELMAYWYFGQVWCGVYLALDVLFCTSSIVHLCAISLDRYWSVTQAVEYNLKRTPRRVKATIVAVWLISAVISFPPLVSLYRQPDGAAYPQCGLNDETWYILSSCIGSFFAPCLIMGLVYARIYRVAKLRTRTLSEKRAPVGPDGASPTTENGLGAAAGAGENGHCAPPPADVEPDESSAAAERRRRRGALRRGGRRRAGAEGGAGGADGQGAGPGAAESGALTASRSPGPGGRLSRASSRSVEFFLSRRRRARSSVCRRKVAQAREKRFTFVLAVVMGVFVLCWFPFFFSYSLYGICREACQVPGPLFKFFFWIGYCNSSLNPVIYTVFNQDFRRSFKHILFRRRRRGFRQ
# T1 sequence (P18089 whole entry): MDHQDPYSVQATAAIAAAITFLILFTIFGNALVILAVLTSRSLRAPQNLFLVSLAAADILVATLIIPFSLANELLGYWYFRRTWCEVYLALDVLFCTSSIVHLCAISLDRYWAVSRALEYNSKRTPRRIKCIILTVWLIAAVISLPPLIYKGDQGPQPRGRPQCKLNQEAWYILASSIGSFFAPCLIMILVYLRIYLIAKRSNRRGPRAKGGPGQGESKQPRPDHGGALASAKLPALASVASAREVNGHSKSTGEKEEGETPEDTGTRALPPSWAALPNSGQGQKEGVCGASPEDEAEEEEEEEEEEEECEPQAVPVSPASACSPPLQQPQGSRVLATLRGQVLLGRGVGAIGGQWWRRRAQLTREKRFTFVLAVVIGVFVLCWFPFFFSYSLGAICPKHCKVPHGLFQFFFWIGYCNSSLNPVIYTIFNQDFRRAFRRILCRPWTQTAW
# [2] = Permeability of compound by PAMPA-BBB assay; assay type: ADME
# CAPAN-1 = experiment: Cytotoxicity against human CAPAN-1 cells at 100 uM by real time IncuCyte proliferation assay; assay type: cell-based; conditions: capan-1, 100 µM
# Method in brief: (§1)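 Adherent lines (LN-229, Capan-1, HCT-116, NCI-H460) seeded at 500–1500 cells/well and treated after overnight attachment. Suspension lines (HL-60, K-562, Z-138, DND-41) seeded at 2500–5500 cells/well directly with compound. Highest concentration 100 μM; proliferation tracked by real-time IncuCyte imaging over 72 h at 37 °C.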
# K562 = experiment: Cytotoxicity against human K562 cells at 100 uM by real time IncuCyte proliferation assay; assay type: cell-based; conditions: k562, 100 µM; method in brief: as §1
# NCI-H460 = experiment: Cytotoxicity against human NCI-H460 cells at 100 uM by real time IncuCyte proliferation assay; assay type: cell-based; conditions: nci-h460, 100 µM; method in brief: as §1
# HL-60 = experiment: Cytotoxicity against human HL-60 cells at 100 uM by real time IncuCyte proliferation assay; assay type: cell-based; conditions: hl-60, 100 µM; method in brief: as §1
# Z-138 = experiment: Cytotoxicity against human Z138 cells at 100 uM by real time IncuCyte proliferation assay; assay type: cell-based; conditions: z-138, 100 µM; method in brief: as §1
# Homo sapiens [3] = organism: Homo sapiens; experiment: Displacement of [3H]2-BFI from imidazoline I2 receptor in post-mortem human brain frontal cortex membrane assessed as occupancy at high affinity site measured after 45 mins by liquid scintillation counting spectrometry
# [4] = Displacement of [3H]2-BFI from imidazoline I2 receptor high affinity site in post-mortem human brain frontal cortex membrane two site model measured after 45 mins by liquid scintillation counting spectrometry
# [5] = Cytotoxicity against human DND41 cells at 100 uM by real time IncuCyte proliferation assay; assay type: cell-based; conditions: dnd41, 100 µM; method in brief: as §1
# Homo sapiens [6] = organism: Homo sapiens; experiment: Selectivity index, ratio of pKi for displacement of [3H]2-BFI from imidazoline I2 receptor in post-mortem human brain frontal cortex membrane to pKi for displacement of [3H]-RX821002 from adrenergic alpha 2 receptor in post-mortem human brain frontal cortex membrane; assay type: cell membranes
# HCT-116 = experiment: Cytotoxicity against human HCT-116 cells at 100 uM by real time IncuCyte proliferation assay; assay type: cell-based; conditions: hct-116, 100 µM; method in brief: as §1
# LN-229 = experiment: Cytotoxicity against human LN-229 cells at 100 uM by real time IncuCyte proliferation assay; assay type: cell-based; conditions: ln-229, 100 µM; method in brief: as §1
# [7] = Displacement of [3H]2-BFI from imidazoline I2 receptor low affinity site in post-mortem human brain frontal cortex membrane two site model measured after 45 mins by liquid scintillation counting spectrometry
# [8] = Displacement of [3H]2-BFI from imidazoline I2 receptor in post-mortem human brain frontal cortex membrane one site model measured after 45 mins by liquid scintillation counting spectrometry
# [9] = Displacement of [3H]clonidine from imidazoline I1 receptor high affinity site in human hypothalamic membranes measured after 30 mins by liquid scintillation counting spectrometry; assay type: cell membranes, Hypothalamus, Membrane
# [10] = Displacement of [3H]clonidine from imidazoline I1 receptor low affinity site in human hypothalamic membranes measured after 30 mins by liquid scintillation counting spectrometry; assay type: cell membranes, Hypothalamus, Membrane
Structure (SMILES),pKi [1],Papp [2] [×10⁻⁶ cm/s],Activity (CAPAN-1),Activity (K562),Activity (NCI-H460),Activity (HL-60),Activity (Z-138),Activity (Homo sapiens [3]) [%],pKi [4],Activity [5],Selectivity Index (Homo sapiens [6]),Activity (HCT-116),Activity (LN-229),pKi [7],pKi [8],Ki [9] [µM],Ki [10] [µM]
CCn1ccnc1-c1cc2ccc(OC)cc2o1.Cl,3.17,14.8,Non-Toxic,Non-Toxic,Non-Toxic,Non-Toxic,Non-Toxic,12,9.13,Non-Toxic,123,Non-Toxic,Non-Toxic,5.11,5.26,,
Cl.Oc1ccc2cc(-c3ncc[nH]3)oc2c1,3.76,0.1,Non-Toxic,Non-Toxic,Non-Toxic,Non-Toxic,Non-Toxic,,,Non-Toxic,52,Non-Toxic,Non-Toxic,,5.48,,
c1ccc2c(c1)OCC(C1=NCCN1)O2 (centres undefined) [IDAZOXAN],,3.3,Non-Toxic,Non-Toxic,Non-Toxic,Non-Toxic,Non-Toxic,40,7.87,Non-Toxic,,Non-Toxic,Non-Toxic,5.76,7.41,,
CCn1ccnc1-c1cc2ccccc2o1.Cl,3.77,19.2,Non-Toxic,Non-Toxic,Non-Toxic,Non-Toxic,Non-Toxic,22,7.09,Non-Toxic,19,Non-Toxic,Non-Toxic,4.72,5.05,,
COc1ccc2oc(-c3ncc[nH]3)cc2c1.Cl,3.94,8.3,Non-Toxic,Non-Toxic,Non-Toxic,Non-Toxic,Non-Toxic,,,Non-Toxic,295,Non-Toxic,Non-Toxic,,6.41,,
COc1nc(C)nc(Cl)c1NC1=NCCN1 [MOXONIDINE],,,,,,,,,,,,,,,,0.0002,12
COc1ccc2cc(-c3ncc[nH]3)oc2c1.Cl,3.01,7.6,Non-Toxic,Non-Toxic,Non-Toxic,Non-Toxic,Non-Toxic,46,6.77,Non-Toxic,741,Non-Toxic,Non-Toxic,4.58,5.88,,
c1ccc2oc(C3=NCCN3)cc2c1,4.58,6.1,Non-Toxic,Non-Toxic,Non-Toxic,Non-Toxic,Non-Toxic,58,9.08,Non-Toxic,5370,Non-Toxic,Non-Toxic,7.15,8.31,,
CCn1ccnc1-c1cc2cc(OC)ccc2o1.Cl,4.21,12.4,Non-Toxic,Non-Toxic,Non-Toxic,Non-Toxic,Non-Toxic,35,6.95,Non-Toxic,6,Non-Toxic,Non-Toxic,4.16,4.96,,
Cl.Cn1ccnc1-c1cc2ccccc2o1,3.75,17.4,Non-Toxic,Non-Toxic,Non-Toxic,Non-Toxic,Non-Toxic,38,6.99,Non-Toxic,170,Non-Toxic,Non-Toxic,5.35,5.98,,
Cl.Oc1ccc2oc(-c3ncc[nH]3)cc2c1,3.84,0.32,Non-Toxic,Non-Toxic,Non-Toxic,Non-Toxic,Non-Toxic,29,9.57,Non-Toxic,11,Non-Toxic,Non-Toxic,4.6,4.87,,
Brc1ccc2oc(-c3ncc[nH]3)cc2c1.Cl,4.92,20.3,Non-Toxic,Non-Toxic,Non-Toxic,Non-Toxic,Non-Toxic,20,8.63,Non-Toxic,23,Non-Toxic,Non-Toxic,5.85,6.28,,

# Reference: ChEMBL document CHEMBL4825692, “Benzofuranyl-2-imidazoles as imidazoline I2 receptor ligands for Alzheimer's disease” (Eur J Med Chem, 2021)
